{
  "source": "ChEMBL document CHEMBL4622841",
  "about": "“Structural modifications of indolinones bearing a pyrrole moiety and discovery of a multi-kinase inhibitor with potent antitumor activity” (Bioorg Med Chem, 2020)",
  "key": {"HT-29 [1]": {"tested_on": "HT-29", "test": "Induction of apoptosis in human HT-29 cells assessed as late apoptotic cells at 3 uM incubated for 72 hrs by Annexin-V-FITC/propidium iodide staining-based flow cytometric analysis (reference value: 6.12%)", "format": "functional"}, "MKN-74 [2]": {"tested_on": "MKN-74", "test": "Induction of apoptosis in human MKN74 cells assessed as necrotic cells at 1 uM incubated for 72 hrs by Annexin-V-FITC/propidium iodide staining-based flow cytometric analysis (reference value: 6.29%)", "format": "functional"}, "HUVEC [3]": {"tested_on": "HUVEC", "test": "Induction of apoptosis in human HUVEC cells assessed as early apoptotic cells at 3 uM incubated for 48 hrs by Annexin-V-FITC/propidium iodide staining-based flow cytometric analysis (reference value: 3.63%)", "format": "functional"}, "HepG2 [4]": {"tested_on": "HepG2", "test": "Induction of apoptosis in human HepG2 cells assessed as late apoptotic cells at 0.3 uM incubated for 72 hrs by Annexin-V-FITC/propidium iodide staining-based flow cytometric analysis (reference value: 2.89%)", "format": "functional"}, "[5]": {"target": "T1, Cyclin-dependent kinase 2 (Homo sapiens, UniProt P24941)", "test": "Inhibition of CDK2 (unknown origin) using FAM-labeled peptide and ATP as substrate preincubated for 10 mins followed by substrate addition measured after 1 hr by mobility shift assay"}, "[6]": {"target": "Tyrosine-protein kinase Lyn (Homo sapiens, UniProt P07948)", "sequence (P07948 whole entry)": "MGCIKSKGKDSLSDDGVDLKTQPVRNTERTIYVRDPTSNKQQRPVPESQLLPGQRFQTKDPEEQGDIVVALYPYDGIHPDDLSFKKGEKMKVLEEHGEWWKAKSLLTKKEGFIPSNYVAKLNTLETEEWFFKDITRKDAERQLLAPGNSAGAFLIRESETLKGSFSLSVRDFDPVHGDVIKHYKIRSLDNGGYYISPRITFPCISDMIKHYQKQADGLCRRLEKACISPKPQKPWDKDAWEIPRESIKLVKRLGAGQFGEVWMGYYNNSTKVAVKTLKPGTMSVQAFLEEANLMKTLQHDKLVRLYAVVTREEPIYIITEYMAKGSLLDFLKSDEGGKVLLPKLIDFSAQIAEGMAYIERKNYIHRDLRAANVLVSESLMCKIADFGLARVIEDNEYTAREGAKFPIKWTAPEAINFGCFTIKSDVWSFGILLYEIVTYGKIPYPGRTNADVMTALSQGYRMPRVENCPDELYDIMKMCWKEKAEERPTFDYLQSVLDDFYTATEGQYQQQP", "test": "Inhibition of LYN (unknown origin) using FAM-labeled peptide and ATP as substrate preincubated for 10 mins followed by substrate addition measured after 1 hr by mobility shift assay"}, "HepG2 [7]": {"tested_on": "HepG2", "test": "Induction of apoptosis in human HepG2 cells incubated for 72 hrs by Annexin-V-FITC/propidium iodide staining-based flow cytometric analysis", "format": "functional, cell-based"}, "[8]": {"target": "Fibroblast growth factor receptor 1 (Homo sapiens, UniProt P11362)", "sequence (P11362 whole entry, the tested form may be a part)": "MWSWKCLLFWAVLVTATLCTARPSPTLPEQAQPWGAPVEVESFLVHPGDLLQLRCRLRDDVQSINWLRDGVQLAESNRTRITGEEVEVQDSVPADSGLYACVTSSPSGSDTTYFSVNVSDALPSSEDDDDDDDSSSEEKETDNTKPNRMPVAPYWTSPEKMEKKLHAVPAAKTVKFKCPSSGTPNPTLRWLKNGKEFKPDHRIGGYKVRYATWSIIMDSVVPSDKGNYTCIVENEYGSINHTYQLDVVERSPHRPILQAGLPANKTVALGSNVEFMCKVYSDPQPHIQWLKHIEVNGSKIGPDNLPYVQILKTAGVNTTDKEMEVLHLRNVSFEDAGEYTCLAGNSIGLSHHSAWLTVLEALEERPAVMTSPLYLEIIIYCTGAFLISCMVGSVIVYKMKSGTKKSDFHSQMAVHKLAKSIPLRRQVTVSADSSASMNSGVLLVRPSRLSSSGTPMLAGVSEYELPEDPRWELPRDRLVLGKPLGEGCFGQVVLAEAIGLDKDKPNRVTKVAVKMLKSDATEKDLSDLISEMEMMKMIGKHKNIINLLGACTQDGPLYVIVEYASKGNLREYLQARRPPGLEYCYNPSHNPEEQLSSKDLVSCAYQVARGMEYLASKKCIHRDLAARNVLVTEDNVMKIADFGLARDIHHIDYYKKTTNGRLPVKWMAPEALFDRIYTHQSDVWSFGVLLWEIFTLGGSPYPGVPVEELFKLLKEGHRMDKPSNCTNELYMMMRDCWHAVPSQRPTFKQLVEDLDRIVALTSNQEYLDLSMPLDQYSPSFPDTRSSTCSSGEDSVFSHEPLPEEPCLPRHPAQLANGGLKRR", "test": "Inhibition of N-terminal GST fused human recombinant FGFR1 cytoplasmic domain (398 to 822 (end) residues) expressed in baculovirus expression system using FAM-labeled peptide and ATP as substrate preincubated for 10 mins followed by substrate addition measured after 1 hr by mobility shift assay"}, "[9]": {"target": "Vascular endothelial growth factor receptor 1 (Homo sapiens, UniProt P17948)", "sequence (P17948 whole entry, the tested form may be a part)": "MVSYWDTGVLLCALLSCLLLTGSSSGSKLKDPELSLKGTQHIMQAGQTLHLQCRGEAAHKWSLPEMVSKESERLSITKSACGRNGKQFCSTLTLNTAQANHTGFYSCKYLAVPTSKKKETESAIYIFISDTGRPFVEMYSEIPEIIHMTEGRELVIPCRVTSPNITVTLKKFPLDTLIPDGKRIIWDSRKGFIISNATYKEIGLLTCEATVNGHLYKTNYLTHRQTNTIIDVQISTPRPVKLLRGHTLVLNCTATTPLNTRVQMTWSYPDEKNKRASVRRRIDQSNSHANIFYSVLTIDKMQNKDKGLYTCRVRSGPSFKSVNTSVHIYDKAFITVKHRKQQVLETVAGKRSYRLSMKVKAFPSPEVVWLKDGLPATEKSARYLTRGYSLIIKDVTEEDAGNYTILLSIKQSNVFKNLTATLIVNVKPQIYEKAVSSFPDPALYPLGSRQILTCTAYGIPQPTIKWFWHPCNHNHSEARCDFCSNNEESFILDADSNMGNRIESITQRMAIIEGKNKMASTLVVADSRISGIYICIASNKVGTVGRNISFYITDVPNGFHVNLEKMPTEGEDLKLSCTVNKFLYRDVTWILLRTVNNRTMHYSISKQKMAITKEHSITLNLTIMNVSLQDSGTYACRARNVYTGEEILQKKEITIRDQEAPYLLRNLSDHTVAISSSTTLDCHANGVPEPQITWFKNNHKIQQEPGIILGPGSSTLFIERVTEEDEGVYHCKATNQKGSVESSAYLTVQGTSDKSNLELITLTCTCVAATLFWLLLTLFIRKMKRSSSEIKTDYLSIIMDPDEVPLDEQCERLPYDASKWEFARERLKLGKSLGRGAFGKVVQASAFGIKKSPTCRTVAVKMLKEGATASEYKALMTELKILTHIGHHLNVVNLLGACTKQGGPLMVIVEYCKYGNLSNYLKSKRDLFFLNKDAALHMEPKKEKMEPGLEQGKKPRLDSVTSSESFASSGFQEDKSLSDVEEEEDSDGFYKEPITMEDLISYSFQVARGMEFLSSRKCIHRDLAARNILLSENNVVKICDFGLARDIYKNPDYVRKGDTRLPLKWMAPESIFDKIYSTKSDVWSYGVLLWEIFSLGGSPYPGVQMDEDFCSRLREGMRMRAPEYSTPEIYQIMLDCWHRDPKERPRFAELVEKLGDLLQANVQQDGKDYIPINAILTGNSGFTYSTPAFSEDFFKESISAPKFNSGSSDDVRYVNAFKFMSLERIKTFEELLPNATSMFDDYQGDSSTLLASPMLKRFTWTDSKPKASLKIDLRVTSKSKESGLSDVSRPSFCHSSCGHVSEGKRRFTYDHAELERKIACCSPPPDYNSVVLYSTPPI", "test": "(§1) Inhibition of GST-tagged human recombinant VEGFR1 cytoplasmic domain (781 to 1338 residues) expressed in baculovirus expression system using FAM-labeled peptide and ATP as substrate preincubated for 10 mins followed by substrate addition measured after 1 hr by mobility shift assay"}, "[10]": {"test": "as §1, with “VEGFR3” for “VEGFR1”, “(800” for “(781”, “1297” for “1338”, “residues) Q890H/V1128L/H1146R mutant” for “residues)”"}, "HT-29 [11]": {"tested_on": "HT-29", "test": "Induction of apoptosis in human HT-29 cells assessed as early apoptotic cells at 0.3 uM incubated for 72 hrs by Annexin-V-FITC/propidium iodide staining-based flow cytometric analysis (reference value: 3.18%)", "format": "functional"}, "[12]": {"target": "T1, Cyclin-dependent kinase 2", "test": "Inhibition of CDK2 (unknown origin) at 1 uM using FAM-labeled peptide and ATP as substrate preincubated for 10 mins followed by substrate addition measured after 1 hr by mobility shift assay"}, "HT-29 [13]": {"tested_on": "HT-29", "test": "Induction of apoptosis in human HT-29 cells incubated for 72 hrs by Annexin-V-FITC/propidium iodide staining-based flow cytometric analysis", "format": "functional, cell-based"}, "MKN-74 [14]": {"tested_on": "MKN-74", "test": "Induction of apoptosis in human MKN74 cells assessed as necrotic cells at 0.3 uM incubated for 72 hrs by Annexin-V-FITC/propidium iodide staining-based flow cytometric analysis (reference value: 6.29%)", "format": "functional"}, "HT-29 [15]": {"tested_on": "HT-29", "test": "Antitumor activity against human HT-29 cells xenografted in nu/nu mouse assessed as tumour growth inhibition at 100 mg/kg, po qd for 18 days and measured twice per week by vernier caliper method", "format": "functional", "conditions": "HT-29, po, 432 h, read-out: TGI"}, "[16]": {"test": "Half life in mouse liver microsomes", "format": "ADME, Microsome"}, "HepG2 [17]": {"tested_on": "HepG2", "test": "Induction of apoptosis in human HepG2 cells assessed as early apoptotic cells at 0.3 uM incubated for 72 hrs by Annexin-V-FITC/propidium iodide staining-based flow cytometric analysis (reference value: 1.08%)", "format": "functional"}, "[18]": {"target": "Vascular endothelial growth factor receptor 2 (Homo sapiens, UniProt P35968)", "sequence (P35968 whole entry, the tested form may be a part)": "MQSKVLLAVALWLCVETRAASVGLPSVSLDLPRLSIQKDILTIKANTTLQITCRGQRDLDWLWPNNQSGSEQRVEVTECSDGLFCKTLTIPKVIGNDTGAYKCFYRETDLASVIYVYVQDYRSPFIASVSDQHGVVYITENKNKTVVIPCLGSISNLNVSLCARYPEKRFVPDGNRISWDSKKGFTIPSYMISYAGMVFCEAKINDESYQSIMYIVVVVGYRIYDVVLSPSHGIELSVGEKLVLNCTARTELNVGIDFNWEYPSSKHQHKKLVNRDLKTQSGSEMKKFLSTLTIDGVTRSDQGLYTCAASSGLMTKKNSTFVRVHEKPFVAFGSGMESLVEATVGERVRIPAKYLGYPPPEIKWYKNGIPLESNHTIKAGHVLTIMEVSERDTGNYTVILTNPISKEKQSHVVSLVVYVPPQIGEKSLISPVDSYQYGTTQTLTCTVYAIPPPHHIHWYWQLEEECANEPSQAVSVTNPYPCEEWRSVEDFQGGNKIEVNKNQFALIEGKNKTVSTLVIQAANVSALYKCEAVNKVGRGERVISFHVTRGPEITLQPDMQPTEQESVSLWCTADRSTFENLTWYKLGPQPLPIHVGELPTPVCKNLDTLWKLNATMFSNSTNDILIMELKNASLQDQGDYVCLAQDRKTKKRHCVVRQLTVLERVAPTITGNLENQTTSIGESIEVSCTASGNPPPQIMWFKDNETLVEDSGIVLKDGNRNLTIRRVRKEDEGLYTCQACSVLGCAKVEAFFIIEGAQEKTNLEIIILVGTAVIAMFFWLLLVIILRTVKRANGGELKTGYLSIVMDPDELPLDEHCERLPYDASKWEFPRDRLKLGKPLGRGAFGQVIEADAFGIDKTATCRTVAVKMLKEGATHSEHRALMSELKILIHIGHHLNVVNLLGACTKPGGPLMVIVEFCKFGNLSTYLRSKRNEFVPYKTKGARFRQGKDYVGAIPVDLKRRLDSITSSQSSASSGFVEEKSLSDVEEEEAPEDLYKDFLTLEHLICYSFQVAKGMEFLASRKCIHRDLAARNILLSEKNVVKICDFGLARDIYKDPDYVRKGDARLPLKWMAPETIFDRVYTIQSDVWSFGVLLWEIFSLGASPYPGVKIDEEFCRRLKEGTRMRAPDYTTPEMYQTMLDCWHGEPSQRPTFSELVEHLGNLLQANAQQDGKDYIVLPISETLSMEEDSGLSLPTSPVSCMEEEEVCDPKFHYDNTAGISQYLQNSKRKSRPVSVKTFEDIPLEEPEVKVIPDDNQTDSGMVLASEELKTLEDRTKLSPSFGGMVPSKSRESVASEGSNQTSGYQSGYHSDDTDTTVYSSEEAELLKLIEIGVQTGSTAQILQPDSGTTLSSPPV", "test": "Inhibition of N-terminal GST fused human VEGFR2 cytoplasmic domain (790 to 1356 (end) residues) expressed in baculovirus expression system using FAM-labeled peptide and ATP as substrate preincubated for 10 mins followed by substrate addition measured after 1 hr by mobility shift assay"}, "HepG2 [19]": {"tested_on": "HepG2", "test": "Inhibition of colony formation in human HepG2 cells measured after 14 days by crystal violet staining-based assay", "format": "functional, cell-based", "in_short": "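Cells plated and exposed to test agent at a range of concentrations for 14 days, then colonies counted. Colony formation expressed relative to vehicle-treated cells as mean ± SEM. Significance versus vehicle by unpaired two-tailed Student's t-test.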"}, "HEK-293T": {"tested_on": "HEK-293T", "test": "Induction of apoptosis in human HEK293T cells by Annexin-V-FITC/propidium iodide staining-based flow cytometric analysis", "format": "cell-based"}, "MKN-74 [20]": {"tested_on": "MKN-74", "test": "Inhibition of colony formation in human MKN74 cells at 1 uM measured after 14 days by crystal violet staining-based assay", "format": "functional", "conditions": "MKN-74, 336 h"}, "HT-29 [21]": {"tested_on": "HT-29", "test": "Induction of apoptosis in human HT-29 cells assessed as late apoptotic cells at 0.3 uM incubated for 72 hrs by Annexin-V-FITC/propidium iodide staining-based flow cytometric analysis (reference value: 6.12%)", "format": "functional"}, "[22]": {"test": "Half life in human liver microsomes", "format": "ADME, Microsome"}, "MKN-74 [23]": {"tested_on": "MKN-74", "test": "Induction of apoptosis in human MKN74 cells assessed as early apoptotic cells at 3 uM incubated for 72 hrs by Annexin-V-FITC/propidium iodide staining-based flow cytometric analysis (reference value: 1.98%)", "format": "functional"}, "[24]": {"target": "T2, Serine/threonine-protein kinase Chk1 (Homo sapiens, UniProt O14757)", "T2 sequence (O14757 whole entry)": "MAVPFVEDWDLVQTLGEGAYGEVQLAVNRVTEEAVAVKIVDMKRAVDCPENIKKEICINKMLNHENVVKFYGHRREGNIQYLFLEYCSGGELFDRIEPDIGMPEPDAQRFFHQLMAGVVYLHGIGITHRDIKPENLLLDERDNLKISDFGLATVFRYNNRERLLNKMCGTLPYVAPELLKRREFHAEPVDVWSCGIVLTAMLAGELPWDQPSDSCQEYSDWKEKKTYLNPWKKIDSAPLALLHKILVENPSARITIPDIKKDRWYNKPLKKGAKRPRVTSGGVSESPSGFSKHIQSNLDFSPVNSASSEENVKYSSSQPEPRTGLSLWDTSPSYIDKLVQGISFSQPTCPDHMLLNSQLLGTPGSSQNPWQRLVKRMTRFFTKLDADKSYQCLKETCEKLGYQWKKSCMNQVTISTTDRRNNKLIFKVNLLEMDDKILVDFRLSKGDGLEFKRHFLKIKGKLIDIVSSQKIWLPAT", "test": "Inhibition of CHK (unknown origin) using FAM-labeled peptide and ATP as substrate preincubated for 10 mins followed by substrate addition measured after 1 hr by mobility shift assay"}, "HT-29 [25]": {"tested_on": "HT-29", "test": "Induction of apoptosis in human HT-29 cells assessed as early apoptotic cells at 3 uM incubated for 72 hrs by Annexin-V-FITC/propidium iodide staining-based flow cytometric analysis (reference value: 3.18%)", "format": "functional"}, "HUVEC [26]": {"tested_on": "HUVEC", "test": "Induction of apoptosis in human HUVEC cells assessed as late apoptotic cells at 0.3 uM incubated for 48 hrs by Annexin-V-FITC/propidium iodide staining-based flow cytometric analysis (reference value: 3.48%)", "format": "functional"}},
  "note": "The source made the active and inactive calls. The calls are words filed in the database; no cut-off is given here.",
  "data": [
    {"smiles": "COC(=O)c1ccc2c(c1)NC(=O)/C2=C(\\Nc1ccc(-n2c(C)ccc2CN2CCN(C)CC2)cc1)c1ccccc1", "values": [
      {"measurement": "Activity", "setting": "HT-29 [1]", "value": 88.27, "unit": "%"},
      {"measurement": "Activity", "setting": "MKN-74 [2]", "value": 4.52, "unit": "%"},
      {"measurement": "Activity", "setting": "HUVEC [3]", "value": 55.63, "unit": "%"},
      {"measurement": "Activity", "setting": "HepG2 [4]", "value": 4.64, "unit": "%"},
      {"measurement": "IC50", "setting": "[5]", "value": "> 1000", "unit": "nM"},
      {"measurement": "IC50", "setting": "[6]", "value": 16, "unit": "nM"},
      {"measurement": "Activity", "setting": "HepG2 [7]", "value": "Dose-dependent effect"},
      {"measurement": "IC50", "setting": "[8]", "value": 23, "unit": "nM"},
      {"measurement": "IC50", "setting": "[9]", "value": 31, "unit": "nM"},
      {"measurement": "IC50", "setting": "[10]", "value": 6.3, "unit": "nM"},
      {"measurement": "Activity", "setting": "HT-29 [11]", "value": 3.35, "unit": "%"},
      {"measurement": "inhibition", "setting": "[12]", "value": "inactive"},
      {"measurement": "Activity", "setting": "HT-29 [13]", "value": "Dose-dependent effect"},
      {"measurement": "Activity", "setting": "MKN-74 [14]", "value": 6.48, "unit": "%"},
      {"measurement": "inhibition in vivo at 100 mg/kg", "setting": "HT-29 [15]", "value": 13.4, "unit": "%"},
      {"measurement": "half-life", "setting": "[16]", "value": 12.5, "unit": "min"},
      {"measurement": "Activity", "setting": "HepG2 [17]", "value": 1.81, "unit": "%"},
      {"measurement": "IC50", "setting": "[18]", "value": 6.5, "unit": "nM"},
      {"measurement": "inhibition", "setting": "HepG2 [19]", "value": "Dose-dependent effect"},
      {"measurement": "Activity", "setting": "HEK-293T", "value": "Non-Toxic"},
      {"measurement": "inhibition at 1 µM", "setting": "MKN-74 [20]", "value": 100, "unit": "%"},
      {"measurement": "Activity", "setting": "HT-29 [21]", "value": 11.99, "unit": "%"},
      {"measurement": "half-life", "setting": "[22]", "value": 21.2, "unit": "min"},
      {"measurement": "Activity", "setting": "MKN-74 [23]", "value": 8.01, "unit": "%"},
      {"measurement": "IC50", "setting": "[24]", "value": "> 1000", "unit": "nM"},
      {"measurement": "Activity", "setting": "HT-29 [25]", "value": 0.54, "unit": "%"},
      {"measurement": "Activity", "setting": "HUVEC [26]", "value": 2.76, "unit": "%"}
    ]}
  ]
}
